From ChEMBL document CHEMBL2385008, “Inducers of hypoxic response: marine sesquiterpene quinones activate HIF-1” (2013)
Active and inactive are the calls of the source. The rule behind the calls is not given here.

Key:
T47D [1] = assay: Activation of HIF-1 in human T47D cells assessed as increase in cellular VEGF production at 10 uM after 16 hrs by ELISA; type: cell-based
In short: (§1)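 T47D cells treated at 10 μM for 16 h. VEGF protein measured by ELISA in conditioned medium (secreted) or cell lysate (cellular), normalized to cellular protein by micro BCA assay. Untreated medium control; 1,10-phenanthroline positive control. Mean + SD pooled from two independent experiments (n = 3); p < 0.05 versus untreated control flagged.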

T47D [2] = assay: Cytotoxicity against human T47D cells assessed as growth inhibition at 3 to 30 uM after 48 hrs by SRB assay; type: functional, cell-based
In short: (§2)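 T47D or MDA-MB-231 breast tumor cells (DMEM/F12, 10% FBS, penicillin/streptomycin) plated in 96-well format and exposed to compound for 48 h. Viability read by sulforhodamine B staining and expressed as % inhibition relative to untreated control. One representative experiment in triplicate, mean with SD.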

T47D (Homo sapiens) = assay: Activation of HIF-1 in human T47D cells assessed as increase in VEGF production at 10 uM after 16 hrs by ELISA
MDA-MB-231 = assay: Cytotoxicity against human MDA-MB-231 cells assessed as growth inhibition at 3 to 30 uM after 48 hrs by SRB assay; type: functional, cell-based; in short: as §2
T47D [3] = assay: Activation of HIF-1 in human T47D cells assessed as increase in secreted VEGF production at 10 uM after 16 hrs by ELISA; type: cell-based; in short: as §1
T47D [4] = assay: Cytotoxicity against human T47D cells assessed as growth inhibition at 30 uM after 48 hrs by SRB assay relative to control; type: functional; conditions: read-out: GI; in short: as §2
T47D [5] = assay: Activation of HIF-1 (unknown origin) transfected in human T47D cells at 10 uM after 16 hrs by luciferase reporter gene assay relative to control; type: cell-based
In short: (§3)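 T47D breast tumor cells grown in DMEM/F12 with L-glutamine, 10% FBS and penicillin/streptomycin, transfected with HIF-1 reporter pHRE3-TK-Luc; compound exposure 16 h. Luciferase activity normalized to untreated control as relative luciferase activity; 1,10-phenanthroline used as HIF-1 activator control. Mean + SD, n = 4.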

T47D [6] = assay: Activation of HIF-1 (unknown origin) transfected in human T47D cells at 3 to 30 uM after 16 hrs by luciferase reporter gene assay; type: cell-based; in short: as §3

## C=C1CCC[C@H]2[C@](C)(CC3=C(O)C(=O)C=C(OC)C3=O)[C@@H](C)CC[C@]12C [ILIMAQUINONE]
T47D [1]
  Activity: Active
T47D [2]
  growth inhibition (GI): Dose-dependent effect
T47D (Homo sapiens)
  Activity: Active
MDA-MB-231
  growth inhibition (GI): Dose-dependent effect
T47D [3]
  Activity: Active
T47D [4]
  inhibition of growth at 30 µM: 56%
T47D [5]
  Activity: 930%

## C=C1CCC[C@H]2[C@](C)(CC3=C(O)C(=O)C=C(OC)C3=O)[C@H](C)CC[C@@]12C (relative stereo)
T47D [1]
  Activity: Active
T47D [2]
  growth inhibition (GI): Dose-dependent effect
T47D (Homo sapiens)
  Activity: Active
MDA-MB-231
  growth inhibition (GI): Dose-dependent effect
T47D [3]
  Activity: Active
T47D [4]
  inhibition of growth at 30 µM: 60%
T47D [5]
  Activity: 830%

## COC1=CC(=O)C2=C(C[C@@H]3[C@@]4(C)CCCC(C)(C)[C@@H]4CC[C@@]3(C)O2)C1=O
T47D [2]
  growth inhibition (GI): Dose-dependent effect
MDA-MB-231
  growth inhibition (GI): Dose-dependent effect
T47D [6]
  Activity: inactive

## COC(=O)c1cc2c(c(O)c1O)O[C@@]1(C2)[C@@H](C)CC[C@H]2C(C)(C)CCC[C@@]21C
T47D [2]
  growth inhibition (GI): Dose-dependent effect
MDA-MB-231
  growth inhibition (GI): Dose-dependent effect
T47D [6]
  Activity: inactive

## C=C1CCC[C@@]23OC4=C(C[C@]2(C)[C@H](C)CC[C@@]13C)C(=O)C(OC)=CC4=O
T47D [2]
  growth inhibition (GI): Dose-dependent effect
MDA-MB-231
  growth inhibition (GI): Dose-dependent effect
T47D [6]
  Activity: inactive

## c1cnc2c(c1)ccc1cccnc12
T47D [1]
  Activity: Active
T47D [3]
  Activity: Active

## COC1=CC(=O)C(O)=C(C[C@]2(C)[C@H](C)CC[C@]34C[C@@]3(C)CCC[C@@H]24)C1=O
T47D [1]
  Activity: Active
T47D [2]
  growth inhibition (GI): Dose-dependent effect
T47D (Homo sapiens)
  Activity: Active
MDA-MB-231
  growth inhibition (GI): Dose-dependent effect
T47D [3]
  Activity: Active
T47D [4]
  inhibition of growth at 30 µM: 58%
T47D [5]
  Activity: 1000%

## COC1=CC(=O)C2=C(C[C@]3(C)[C@H](C)CC[C@]45C[C@@]4(C)CCC[C@]53O2)C1=O
T47D [2]
  growth inhibition (GI): Dose-dependent effect
MDA-MB-231
  growth inhibition (GI): Dose-dependent effect
T47D [6]
  Activity: inactive

## CC1(C)CCC[C@]2(C)[C@H]3Cc4cc(O)ccc4O[C@@]3(C)CC[C@@H]12
T47D [2]
  growth inhibition (GI): inactive
MDA-MB-231
  growth inhibition (GI): inactive
T47D [6]
  Activity: inactive

## COC1=CC(=O)C2=C(C[C@]3(O2)[C@@H](C)CC[C@H]2C(C)(C)CCC[C@@]23C)C1=O
T47D [2]
  growth inhibition (GI): Dose-dependent effect
MDA-MB-231
  growth inhibition (GI): Dose-dependent effect
T47D [6]
  Activity: inactive
